Results filed as inconclusive are left out.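 How the source made its calls, unless noted: active means viability increase at or above a cutoff of the median across tested compounds plus 3 SD (cut at about 8.5% in these data, passing the limit was not always enough); inconclusive means some gains above the cutoff, reason not given; inactive means the rest.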
Columns and labels:
[1] = OD615 S. cerevisiae growth inhibition, permissive medium, pilot counter-assay, permissive growth control for S. cerevisiae lifespan shortening project (AID 705;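 active means growth inhibition above 25% in both replicates, a cutoff set 3 SD above the mean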); conditions: OD615, 24 h, at 10 µM, hits give high values
Summary of the method: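 Timing: 24 h exposure, 30 °C / Material: Saccharomyces cerevisiae strain carrying genetically modified DeaD replicative-lifespan system / Signal: OD at 615 nm / Compound: 10 µM single dose, 0.25% DMSO / Medium: SC raffinose/galactose permissive medium / Evaluation: reduction in yeast growth (OD615)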

[2] = Restrictive medium S. cerevisiae growth inhibition, OD615, pilot screen of yeast lifespan reduction project, restrictive growth control (AID 706;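 active means growth inhibition above a set limit, 3 SD over mean compound inhibition, in both replicates, cut at about 43% in these data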;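 further: modified DeaD lifespan yeast strain shifted to restrictive glucose medium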); conditions: OD615, 48 h, at 10 µM, hits give high values
Summary of the method: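 System: Engineered S. cerevisiae DeaD strain | Detection: OD615 | Buffer or medium: CSMM-D glucose medium | Doses: 10 µM compound, 0.25% DMSO | Timing: 4 h pre-growth plus 48 h compound exposure, 30 °C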

[3] = viability gain of MRP-1-high H69AR cells under doxorubicin, pilot screen, MRP-1 activator project, CellTiter-Glo, duplicate (AID 807); conditions: H69AR viability with doxorubicin, CellTiter-Glo luminescence; at 10 µM; hits give high values;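 further: compound pretreatment 18-22 h then 72 h combined with doxorubicin; 0% = doxorubicin alone and 100% = vehicle without doxorubicin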
[4] = growth suppression of beta-catenin knockout HCT116, pilot screen, human colon tumor cells (AID 823;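 active means cell viability at or below a set limit in both duplicate runs, the limit being the all-compound median minus 4 SD, cut at about 23% in these data, passing the limit was not always enough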;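 further: 0% = wells killed by 20 µM Hyamine and 100% = untreated DMSO cell wells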); conditions: CellTiter-Glo, 60 h, at 10 µM, hits give low values
[5] = growth suppression of PTEN-deleted HCT116, pilot screen, cell-based, HCT116 clonal line, CellTiter-Glo (AID 824;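 active means viability at or below 27.92% in each of two runs, the all-compound median minus 4 SD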;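 further: 0% = 20 µM Hyamine control and 100% = vehicle cell control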); conditions: 60 h, at 10 µM, hits give low values
[6] = inhibitors of the yeast RAM network, pilot screen, dse1pr::URA3 reporter, 5-FOA selection (AID 869;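 active means inhibition over a set limit, the all-compound mean plus 3 SD, in both replicate runs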;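 further: 0% = DMSO wells with no growth and 100% = 10 µM 1-NA-PP1 with full growth; RAM network block rescues cells from 5-FOA so hits raise OD615 growth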); conditions: S. cerevisiae dse1pr::URA3 5-FOA growth, OD615, 2 d; at 10 µM; hits give high values; strain carries analog-sensitive mutant Cbk1 kinase
[7] = RAM signaling pathway blockade in yeast – S. cerevisiae, Pdr1DBD-CYC8 efflux-inhibited sensitized strain, primary screen (AID 1298;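 active means RAM network inhibition above 8.4% in each of two replicates, 3 SD over the compound average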;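 further: 0% = DMSO untreated cells without growth and 100% = 10 µM 1-NA-PP1 full growth; higher means more yeast growth rescued from 5-FOA killing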); conditions: S. cerevisiae cbk1-as DSE1-URA3 strain, 5-FOA growth OD615, 2 d; at 50 µM; hits give high values

CC(C)N1C(=O)CCC1C(=O)N1CCC(Cc2ccccc2)CC1 (configuration not stated)
inactive: growth inhibition [1] -8.06% | growth inhibition [2] 0.645% | viability increase [3] 1.19% | viability [4] 102% | viability [5] 95.3% | inhibition [6] 1.92% | RAM network inhibition [7] 2.34%

O=C(NCc1ccco1)C1c2ccccc2Oc2ccccc21
inactive: growth inhibition [1] -6.75% | growth inhibition [2] 6.04% | viability increase [3] -5.24% | viability [4] 83.8% | viability [5] 88.4% | inhibition [6] 0.12% | RAM network inhibition [7] 3.94%

O=C(NCc1ccccn1)c1nnc(Cc2ccc(Cl)cc2)o1
inactive: growth inhibition [1] -1.48% | growth inhibition [2] 2.66% | viability increase [3] 1.55% | viability [4] 108% | viability [5] 103% | inhibition [6] 0.515% | RAM network inhibition [7] -1.46%

Cc1ccccc1NC(=O)C1CC(Cl)=CCC1C(=O)O (configuration not stated)
inactive: growth inhibition [1] -2.29% | growth inhibition [2] -0.385% | viability increase [3] -0.5% | viability [4] 101% | viability [5] 96.9% | inhibition [6] 1.52% | RAM network inhibition [7] 6.8%

CC(=O)c1cc(CN2C(=O)CCC2=O)cs1
inactive: growth inhibition [1] -5.33% | growth inhibition [2] -9.9% | viability increase [3] -0.46% | viability [4] 94.1% | viability [5] 95.6% | inhibition [6] 1.64% | RAM network inhibition [7] 1.46%

Cc1cc(C)cc(OCC(=O)Nc2cccc(-c3nc4ncccc4o3)c2)c1
inactive: growth inhibition [1] -7.77% | growth inhibition [2] -1.93% | viability increase [3] -1.93% | viability [4] 65.4% | viability [5] 59.7% | inhibition [6] 3.17% | RAM network inhibition [7] 6.74%

O=C(NCCCN1CCOCC1)NC12CC3CC(CC(C3)C1)C2
inactive: growth inhibition [1] -1.84% | growth inhibition [2] 2.31% | viability increase [3] -0.98% | viability [4] 104% | viability [5] 105% | inhibition [6] 0.625% | RAM network inhibition [7] 0.01%

Cc1nn(-c2cccc(C(F)(F)F)c2)c(Cl)c1/C=N/n1cnnc1
inactive: growth inhibition [1] -2.49% | growth inhibition [2] 17% | viability increase [3] -6.44% | viability [4] 87.7% | viability [5] 85.7% | inhibition [6] -0.18% | RAM network inhibition [7] 1.77%

c1ccc(-c2nnc(SCc3nc4ccccc4[nH]3)n2Cc2ccco2)nc1
inactive: growth inhibition [1] -0.44% | growth inhibition [2] 10.8% | viability increase [3] -1.33% | viability [4] 90.3% | viability [5] 91% | inhibition [6] 0.04% | RAM network inhibition [7] -0.6%

c1ccc(-c2csc3ncn4cnnc4c23)cc1
inactive: growth inhibition [1] -7.59% | growth inhibition [2] 2.29% | viability increase [3] -1.06% | viability [4] 97.8% | viability [5] 91.4% | inhibition [6] 1.15% | RAM network inhibition [7] 2.91%

C=CCOC(=O)c1[nH]c2c(c1C)C(=O)CC(c1cc(OC)c(OC)c(OC)c1)C2 (configuration not stated)
inactive: growth inhibition [1] 1.75% | growth inhibition [2] 6.24% | viability increase [3] -0.05% | viability [4] 53.4% | viability [5] 66.7% | inhibition [6] 3.67% | RAM network inhibition [7] 5.97%

O=C(N1CCN(c2ccc(F)cc2)CC1)C12CC3CC(CC(C3)C1)C2
inactive: growth inhibition [1] -15.7% | growth inhibition [2] -5.23% | viability increase [3] -0.18% | viability [4] 84.1% | viability [5] 83.6% | inhibition [6] 0.94% | RAM network inhibition [7] 11.5%

CC1(C)C(c2ccccc2)=[N+]([O-])CN1O
inactive: growth inhibition [1] 1.85% | growth inhibition [2] 9.78% | viability increase [3] -2.5% | viability [4] 107% | viability [5] 96.3% | inhibition [6] -0.14% | RAM network inhibition [7] -0.11%

CC(C)N(CCc1ccncc1)C(=O)Nc1ccc(Cl)c(Cl)c1
inactive: growth inhibition [1] -4.55% | growth inhibition [2] -1.79% | viability increase [3] -0.23% | viability [4] 81.1% | viability [5] 87.8% | inhibition [6] 2.42% | RAM network inhibition [7] 3.94%

COc1ccc(C/C(N)=N/n2cnnc2)cc1
inactive: growth inhibition [1] 2.64% | growth inhibition [2] -3.72% | viability increase [3] 0.39% | viability [4] 100% | viability [5] 106% | inhibition [6] 0.64% | RAM network inhibition [7] 3.02%

Cc1ccccc1NC(=O)c1cnn(-c2ccccc2)c1NC(=O)c1ccco1
inactive: growth inhibition [1] -12.6% | growth inhibition [2] -3.13% | viability increase [3] -0.49% | viability [4] 103% | viability [5] 98.2% | inhibition [6] 0.855% | RAM network inhibition [7] 1.65%

CCn1c2ccccc2c2nnc(SCc3cc(=O)n4ccsc4n3)nc21
inactive: growth inhibition [1] -8.94% | growth inhibition [2] 8.05% | viability increase [3] -2.35% | viability [4] 93.5% | viability [5] 86.3% | inhibition [6] 1.52% | RAM network inhibition [7] 8.94%

COc1ccccc1S(=O)(=O)Cc1ccc(C(=O)NCc2ccc3c(c2)OCO3)o1
inactive: growth inhibition [1] -4.21% | growth inhibition [2] -26.9% | viability increase [3] -2.83% | viability [4] 91.9% | viability [5] 87.4% | inhibition [6] 1.9% | RAM network inhibition [7] 6.73%

COC(=O)C(Cc1ccccc1)NC(=O)CSc1nc(C)cc(=O)[nH]1 (configuration not stated)
inactive: growth inhibition [1] -8.37% | growth inhibition [2] -4.86% | viability increase [3] -2.4% | viability [4] 101% | viability [5] 91.7% | inhibition [6] 1.4% | RAM network inhibition [7] -0.21%

Cn1c(C(=O)NCc2cccs2)cc2c(=O)n(C)c3ccccc3c21
inactive: growth inhibition [1] -0.025% | growth inhibition [2] -1.79% | viability increase [3] -3.65% | viability [4] 98.9% | viability [5] 98.1% | inhibition [6] 2.62% | RAM network inhibition [7] 1.75%

Cc1ccc(-c2nc(C3CCCN(S(=O)(=O)c4ccc(C)cc4)C3)no2)cc1 (configuration not stated)
inactive: growth inhibition [1] -10.8% | growth inhibition [2] 9.18% | viability increase [3] 5.21% | viability [4] 85.2% | viability [5] 84.3% | inhibition [6] 1.08% | RAM network inhibition [7] -1.57%

Cc1ccccc1C(=O)N1CCC(C(=O)Nc2cccc(F)c2)CC1
inactive: growth inhibition [1] -7.2% | growth inhibition [2] -1.04% | viability increase [3] -0.02% | viability [4] 98.1% | viability [5] 82.7% | inhibition [6] 1.3% | RAM network inhibition [7] 3.22%

Cc1cc(C)n(CC(O)Cn2c3ccccc3c3ccccc32)c(=O)n1 (configuration not stated)
inactive: growth inhibition [1] -7.41% | growth inhibition [2] -12.9% | viability increase [3] -2.44% | viability [4] 90% | viability [5] 91.5% | inhibition [6] 1.3% | RAM network inhibition [7] 5.3%

CCN(CC)CCNC(=O)Cn1nc(Cc2cccnc2)c2ccccc2c1=O
inactive: growth inhibition [1] -3.85% | growth inhibition [2] -2.59% | viability increase [3] -0.86% | viability [4] 95.7% | viability [5] 97.7% | inhibition [6] -0.35% | RAM network inhibition [7] 1.23%

CCOc1ccc(NC(=O)c2ccc(N)cc2)cc1
inactive: growth inhibition [1] -1.98% | growth inhibition [2] -14.4% | viability increase [3] -2.73% | viability [4] 91.8% | viability [5] 89.2% | inhibition [6] 2.77% | RAM network inhibition [7] 2.88%

CC(C)(C)NC(=O)c1ccc(NC(=O)C2COc3ccccc3O2)cc1 (configuration not stated)
inactive: growth inhibition [1] -6.05% | growth inhibition [2] -6.04% | viability increase [3] -0.73% | viability [4] 99.3% | viability [5] 96.4% | inhibition [6] 1.9% | RAM network inhibition [7] -0.88%

CCCNC(=O)CS(=O)Cc1nc(-c2ccc(OC)cc2)oc1C (configuration not stated)
inactive: growth inhibition [1] -5.5% | growth inhibition [2] 19.6% | viability increase [3] -2.12% | viability [4] 97.2% | viability [5] 93.9% | inhibition [6] 1.62% | RAM network inhibition [7] 3.43%

CCOC(=O)c1ccc(S(=O)(=O)N2CCN(CCC#N)CC2)cc1
inactive: growth inhibition [1] -7.13% | growth inhibition [2] 0.63% | viability increase [3] 1.42% | viability [4] 102% | viability [5] 99.4% | inhibition [6] 0.195% | RAM network inhibition [7] 0.21%

Cn1c(C(=O)N2CCN(c3ncccn3)CC2)cc2c(=O)n(C)c3ccccc3c21
inactive: growth inhibition [1] 6.33% | growth inhibition [2] 8.57% | viability increase [3] 2.83% | viability [4] 105% | viability [5] 97.2% | inhibition [6] 1.92% | RAM network inhibition [7] -0.01%

COc1cc(C(=O)NCC(c2ccco2)N2CCCC2)ccc1OCc1c(C)noc1C (configuration not stated)
inactive: growth inhibition [1] 0.045% | growth inhibition [2] -23.7% | viability increase [3] -4.73% | viability [4] 82.7% | viability [5] 83.8% | inhibition [6] 1.03% | RAM network inhibition [7] 3.83%

CC(C)N(CCCNC(=O)CC1Oc2ccccc2NC1=O)Cc1ccccc1 (configuration not stated)
inactive: growth inhibition [1] 2.46% | growth inhibition [2] 10.3% | viability increase [3] -1.49% | viability [4] 89.3% | viability [5] 97.7% | inhibition [6] 0.47% | RAM network inhibition [7] 3.18%

O=C(Cn1c(=O)n(-c2ccccc2)c(=O)n1CC(=O)N1CCCCC1)N1CCCCC1
inactive: growth inhibition [1] -8.76% | growth inhibition [2] -2.77% | viability increase [3] -0.69% | viability [4] 107% | viability [5] 96.4% | inhibition [6] 0.495% | RAM network inhibition [7] 0.57%

CC(=O)c1sc2ccccc2c1OC(=O)c1ccco1
inactive: growth inhibition [1] -9.99% | growth inhibition [2] -11.4% | viability increase [3] -4.46% | viability [4] 83% | viability [5] 85.3% | inhibition [6] 0.39% | RAM network inhibition [7] 1.97%

CSC1=NCCN1C(=O)c1ccc(S(=O)(=O)N2CCOCC2)cc1
inactive: growth inhibition [1] 3.77% | growth inhibition [2] 10.2% | viability increase [3] -1.31% | viability [4] 102% | viability [5] 94.1% | inhibition [6] 0.62% | RAM network inhibition [7] 3.04%

c1coc(Cn2c(SCc3nc4ccccc4[nH]3)nnc2-c2cccs2)c1
inactive: growth inhibition [1] 0.98% | growth inhibition [2] 21.3% | viability increase [3] -1.17% | viability [4] 93% | viability [5] 89.8% | inhibition [6] 3.64% | RAM network inhibition [7] 1.24%

Cc1csc2nc(CNS(=O)(=O)c3ccc4c(c3)CCCC4)cn12
inactive: growth inhibition [1] -17.5% | growth inhibition [2] 0.8% | viability increase [3] -0.44% | viability [4] 101% | viability [5] 93.2% | inhibition [6] 1.17% | RAM network inhibition [7] 0.48%

From PubChem BioAssay
